The text below walks through data of PMC11962346 (Chemistry (Weinheim an Der Bergstrasse, Germany), 2025).

The target in one assay is p53‐hDM2 interaction (Homo sapiens, UniProt Q00987). Put plainly: TR-FRET. It counts as binding. Conditions: for IC50: IC50±SEM hDM2, 9-point curves in duplicates; for inhibition at 0.1 µM: read-out: Inhibition at 100 nM (%) hDM2.
For a further assay, the target named is T1, p53‐hDMX interaction (Homo sapiens, UniProt O15151).
T1 sequence (O15151 1-490): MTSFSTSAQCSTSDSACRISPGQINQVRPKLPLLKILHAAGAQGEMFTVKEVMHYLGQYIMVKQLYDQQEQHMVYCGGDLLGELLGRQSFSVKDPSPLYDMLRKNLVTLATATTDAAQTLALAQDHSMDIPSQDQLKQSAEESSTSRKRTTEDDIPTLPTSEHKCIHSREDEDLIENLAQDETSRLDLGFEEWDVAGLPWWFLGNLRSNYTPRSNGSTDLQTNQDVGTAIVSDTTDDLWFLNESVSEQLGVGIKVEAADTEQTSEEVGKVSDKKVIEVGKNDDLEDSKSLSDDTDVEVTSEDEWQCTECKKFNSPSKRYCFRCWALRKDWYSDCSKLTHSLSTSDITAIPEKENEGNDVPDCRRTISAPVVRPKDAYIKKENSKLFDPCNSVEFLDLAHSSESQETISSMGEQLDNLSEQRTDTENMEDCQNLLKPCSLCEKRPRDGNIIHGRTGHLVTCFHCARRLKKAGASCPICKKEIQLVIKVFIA
Description: TR-FRET. Particulars: for IC50: IC50±SEM hDMX, 9-point curves in duplicates; for inhibition at 0.1 µM: read-out: Inhibition at 100 nM (%) hDMX. It counts as binding.

The next assay concerns p53wt HCT116 cells. Put plainly: Western blot of p53 protein levels. It counts as cell-based, human. Particulars: 6 hours treatment, 0.1 to 40 µM. In a few lines:
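p53wt HCT116 cells in exponential growth, seeded one day ahead, were exposed to test compound for 6 h without serum, then lysed in RIPA. SDS-PAGE, wet transfer to nitrocellulose, 5% BSA/TBS-T block 1 h RT. Anti-p53 and anti-GAPDH overnight at 4 °C, infrared anti-mouse secondary 1.5 h RT. Positive control was a reference hDM2 inhibitor. Three independent biological replicates.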
(In general: A western blot detects proteins with antibodies after separation by electrophoresis.)

For assay [1], the system named is HCT116 cells. Put plainly: MTS cell viability assay. It counts as cell-based, human. Conditions: 3 days of incubation. Put shortly:
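HCT116 cells (passages 47–50; DMEM, 10% heat-inactivated FCS, 37 °C, 5% CO₂) seeded at 3×10³ cells/well with test compound at various concentrations in serum-free medium for 8 h. Serum (10%) then added for 64 h more. MTS reagent added, absorbance read at 490 nm, % viability taken versus untreated cells. Two independent experiments, three technical replicates each.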

Assay [2] has as its system HCT116 cells. Description: RT-qPCR of p53 target genes p21 and hDM2. Format: cell-based, human. Conditions: 6 hours treatment, n=3. On the technique in general: Quantitative PCR measures a nucleic acid by following its amplification.

*1 amine or outer side, *2 acyl side, *3 side chain or, on linkers, in order; H or OH if unused. Where a SMILES comes first, the peptide text is derived from it. Bridges are numbered along the chain shown (N, C = ends). The star is where a group is joined. X1 = CC(C)C[C@@H](CNC(=O)N1C[C@@H](SCCCCCC[*:1])C[C@H]1C(N)=O)NC(=O)NC[C@H](CC(C)C)N[*:2]; X4 = CC(C)C[C@@H](CNC(=O)N1CCC[C@H]1C(N)=O)NC(=O)NC[C@H](CC(C)C)N*; X2 = CC(C)C[C@@H](CNC(=O)N[C@@H](C)CNC(=O)N1CCC[C@H]1C(N)=O)N*

p53‐hDM2 interaction, sequence (Q00987 whole entry): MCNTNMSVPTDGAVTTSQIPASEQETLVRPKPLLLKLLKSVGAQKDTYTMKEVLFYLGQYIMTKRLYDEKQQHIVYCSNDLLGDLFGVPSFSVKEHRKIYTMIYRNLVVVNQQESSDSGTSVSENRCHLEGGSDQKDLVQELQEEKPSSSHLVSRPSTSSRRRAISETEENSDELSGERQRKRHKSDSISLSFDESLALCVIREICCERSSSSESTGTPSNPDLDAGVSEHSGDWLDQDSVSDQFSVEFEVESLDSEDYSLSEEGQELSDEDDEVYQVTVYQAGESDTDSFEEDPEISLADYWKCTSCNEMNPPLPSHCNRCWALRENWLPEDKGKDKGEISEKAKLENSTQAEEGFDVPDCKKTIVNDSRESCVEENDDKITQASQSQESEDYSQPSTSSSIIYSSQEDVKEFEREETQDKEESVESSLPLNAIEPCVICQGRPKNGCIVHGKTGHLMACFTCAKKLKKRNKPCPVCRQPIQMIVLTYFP

What is called IC50 is the concentration that gives 50% inhibition. A higher IC50 goes with a need for much substance. In general, inhibition refers to the percentage by which the read-out fell short of the control. `CC(C)C[C@@H](CNC(=O)N[C@@H](C)CNC(=O)N1CCC[C@H]1C(N)=O)NC(=O)[C@H](C)NC(=O)[C@H](Cc1c[nH]c2ccccc12)NC(=O)[C@H](Cc1ccc(O)cc1)NC(=O)[C@H](CCC(=O)O)NC(=O)[C@H](C)NC(=O)[C@H](Cc1ccccc1)NC(=O)[C@H](CO)NC(=O)[C@@H](N)[C@@H](C)O` [Compound 3] (H-TSFAEYWA-X2): the IC50 was found to be 54 ± 17 nM on p53‐hDM2 interaction and 247 ± 42 nM against p53‐hDMX interaction. Further, the inhibition at 0.1 µM turned out to be 43% on p53‐hDM2 interaction and 19% at p53‐hDMX interaction.
The matching figures for `CC(C)C[C@@H](CNC(=O)N1CCC[C@H]1C(N)=O)NC(=O)NC[C@H](CC(C)C)NC(=O)[C@H](C)NC(=O)[C@H](Cc1c[nH]c2ccccc12)NC(=O)[C@H](Cc1ccc(O)cc1)NC(=O)[C@H](CCC(=O)O)NC(=O)[C@H](C)NC(=O)[C@H](Cc1ccccc1)NC(=O)[C@H](CO)NC(=O)[C@@H](N)[C@@H](C)O` [Compound 4] (H-TSFAEYWA-X4): 6.13 ± 0.08 nM, 115 ± 5 nM, 99% and 46%.
Regarding `CC(C)C[C@H]1CNC(=O)N2C[C@H](C[C@H]2C(N)=O)SCCCCCCSC[C@H](NC(=O)[C@H](Cc2ccccc2)NC(=O)[C@H](CO)NC(=O)[C@@H](N)[C@@H](C)O)C(=O)N[C@@H](CCC(=O)O)C(=O)N[C@@H](Cc2ccc(O)cc2)C(=O)N[C@@H](Cc2c[nH]c3ccccc23)C(=O)N[C@@H](C)C(=O)N[C@@H](CC(C)C)CNC(=O)N1` [Compound 8 a] (H-TSFCEYWA; linker 4-C via X1), at p53‐hDM2 interaction, the IC50 was determined as 1.91 ± 0.05 nM and the inhibition at 0.1 µM came out at 99%. In addition, on p53‐hDMX interaction, the IC50 worked out at 75 ± 4 nM and the inhibition at 0.1 µM was 66%.
For `CC(=O)N[C@@H](CCCCN)C(=O)N[C@H](C(=O)N[C@@H](Cc1ccccc1)C(=O)N[C@H]1CSCCCCCCS[C@H]2C[C@@H](C(N)=O)N(C2)C(=O)NC[C@H](CC(C)C)NC(=O)NC[C@H](CC(C)C)NC(=O)[C@H](C)NC(=O)[C@H](Cc2c[nH]c3ccccc23)NC(=O)[C@H](Cc2ccc(O)cc2)NC(=O)[C@H](CCC(=O)O)NC1=O)[C@@H](C)O` [Compound 10 a] (Ac-KTFCEYWA; linker 4-C via X1), the “p53 protein levels (western blot)” value with p53wt HCT116 cells is recorded as “dose‐dependent increase of p53 levels”. Besides, the “viability of p53wt HCT116 cells (in words)” value with HCT116 cells [1] is “effective in reducing the viability of p53wt HCT116 cells in a concentration‐dependent manner”. The IC50 stood at 3 ± 0.1 nM at p53‐hDM2 interaction and 63 ± 12 nM against p53‐hDMX interaction. In addition, the “mRNA of target genes p21 and hDM2 (RT-qPCR)” value in the assay on HCT116 cells [2] was “dose‐dependent induction of mRNA of target genes p21 and hDM2”.
